Hits are enriched below; roughly 1.3% of the tested compounds scored in any of these assays.
CRFBP-R2 agonist = agonists of CRF-BP/CRF-R2 complex, primary screen, cell-based, HEK293, calcium dye fluorescence, uHTS; CRF-binding protein / CRF receptor 2 complex (human); calcium dye fluorescence (FLIPR); percent of saturating CRF peptide response; activation, % at 13.2 µM; 350,000 compounds, 0.46% hits;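 active = activation of at least 50%, plus an integration ratio under a set limit after plate pattern correction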;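 note: plate controls were neutral control wells without compound for no effect and CRF at EC100 for full effect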
CRFR2-BP antag = antagonists of CRF-BP/CRF-R2 complex, primary screen, cell-based, HEK293, calcium dye fluorescence, uHTS; CRF-induced calcium fluorescence; inhibition, % at 11.8 µM; 350,000 compounds, 0.59% hits; AID 588475, 2011;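 active = inhibition of the ligand-induced calcium signal above about 50% at the single tested concentration, limit read from the data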
DDE Tn6 FP inh = inhibitors of Tn6 peptide binding to fibrin DD(E), primary screen, biochemical, fluorescence polarization, human fibrin, Tn6 probe; Fibrin DD(E) TRITC-Tn6 fluorescence polarization displacement; inhibition, % at 8.3 µM; 370,000 compounds, 0.21% hits; AID 720509, 2013;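 active = inhibition above a per-campaign cutoff: mean of compounds within control limits plus 3 SD, cut at about 15% in these data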;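 note: 0% = median of all compound wells on the plate and 100% = blocking peptide control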
Target sequence (P02675 whole entry, looked up): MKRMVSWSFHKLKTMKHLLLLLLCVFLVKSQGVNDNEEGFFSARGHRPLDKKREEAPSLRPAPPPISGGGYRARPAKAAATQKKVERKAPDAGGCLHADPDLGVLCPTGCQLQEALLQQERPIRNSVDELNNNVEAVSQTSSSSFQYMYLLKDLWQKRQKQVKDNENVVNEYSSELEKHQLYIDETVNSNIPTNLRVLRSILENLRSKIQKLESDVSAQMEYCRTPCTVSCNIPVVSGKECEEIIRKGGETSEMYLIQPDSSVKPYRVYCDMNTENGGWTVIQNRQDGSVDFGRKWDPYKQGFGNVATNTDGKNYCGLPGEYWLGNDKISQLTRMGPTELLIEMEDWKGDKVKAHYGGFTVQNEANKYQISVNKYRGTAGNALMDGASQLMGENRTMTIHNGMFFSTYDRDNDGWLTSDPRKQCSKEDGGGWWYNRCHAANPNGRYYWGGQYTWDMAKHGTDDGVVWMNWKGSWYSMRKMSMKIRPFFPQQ
DDE Tn7 FP inh = inhibitors of Tn7 peptide binding to fibrin DD(E), primary screen, biochemical, fluorescence polarization, human fibrin, Tn7 probe; Fibrinogen beta chain (Homo sapiens), P02675; FP displacement of FITC-Tn7 peptide from fibrin DD(E); 0% = median of compound wells per plate; inhibition, % at 8.3 µM; 370,000 compounds, 0.13% hits;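 active = inhibition above the mean of compounds falling within the control limits plus 3 SD of them, cut at about 14% in these data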;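 note: 0% = plate median of compound wells and 100% = 10 µM Aha-Tn7 peptide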
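Measure: % inhibition scaled between sample-field median and high-control FP; Test system: human fibrin DD(E); Quantity: 2 µM final DD(E) protein; Doses: one dose, 8.3 µM nominal; Schedule: compound with protein 10 min, then 3 h after probe, room temperature; Detection: fluorescence polarization; Medium: Tris buffer with calcium and detergent, pH 7.8.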
Numbers without * were called inactive; . = no result given.

SMILES	CRFBP-R2 agonist	CRFR2-BP antag	DDE Tn6 FP inh	DDE Tn7 FP inh
CCCCN(CC)C(=O)c1cc2cc3ccc(OC)cc3nc2o1	-1.7	-21.2	-5.3	3.7
CSC1=NCCN1C(=O)Cc1ccc(Cl)cc1	0.3	50.2*	1.7	2.2
CCOC(=O)[C@@]12CCCC3=C1N(CCC3)C(=O)[C@H]2CC(=O)NCc1ccccc1	.	.	4.2	-10.1
COc1cccc(NC(=O)Nc2nc3ncccn3c2-c2ccc(C(F)(F)F)cc2)c1	.	.	0.7	-0.9
COC(=O)CSc1nn(-c2ccc(F)cc2)c(=S)s1	-9.9	51.2*	-2.4	-1.3
COCCn1c(C)cc(C(=O)COC(=O)c2cccc(O)c2)c1C	-1.5	2.5	3.3	5.1
CN1C2=N[C@@H](c3cccc(C(F)(F)F)c3)CC(=O)N2/C(=C\c2ccccc2)[C@H]1c1ccccc1	.	.	-16.1	-4.0
CC1CCC2=NN(C(=O)c3ccco3)C(O)(C(F)(F)F)C2C1 (stereo not given)	-1.2	67.3*	-6.7	3.4
O=C(NCc1ccccn1)C1CCN(S(=O)(=O)c2ccccc2)CC1	3.7	8.4	4.0	-3.2
CN(C)c1ccc(/C=C(/C#N)C(=O)Nc2nc3c(s2)CCN(Cc2ccccc2)C3)cc1	157.7*	-87.7	-7.8	-12.5
COC(=O)C1CN(CC(C)C)CCS(=O)(=O)N1Cc1ccc(C(F)(F)F)cc1 (stereo not given)	.	.	4.8	-2.9
COC(=O)[C@]12C[C@H](CC(=O)NCCC(C)C)C(=O)N(Cc3ccco3)C1=C[C@H](C(C)(C)C)O[C@@H]2C	.	.	-9.2	-3.8
COC(=O)[C@H](CC(C)C)N(CCCc1cn(Cc2ccc(C)cc2)nn1)S(=O)(=O)c1ccccc1Br	.	.	0.0	-4.5
Cc1cc(N2CCC(C)CC2)c(F)cc1[N+](=O)[O-]	-1.1	-6.6	1.7	-4.4
COc1ccc(C2=CC(c3ccc(OC)c(OC)c3)n3nnnc3N2)c(OC)c1 (stereo not given)	87.6*	-1.3	2.2	2.8
COc1ccc2c(c1)C(c1ccc([N+](=O)[O-])cc1)=NNC(c1ccco1)=N2	-0.7	31.6	5.2	-2.6
C[C@@H]1CCN(C2CC2)S(=O)(=O)c2c(cccc2N2CCC[C@@H]2C)O1	.	.	-0.3	0.9
N#C/C(=C\c1ccccn1)c1nc2ccccc2s1	81.7*	-221.9	4.4	3.7
CCN(CC)c1ccc(C(=C2C=CC(=[N+](CC)CC)C=C2)c2ccc(N(CC)CC)cc2)cc1	9.2	24.8	83.8*	2.7
Cc1cc(=O)n2[nH]c(C)c(-c3ccccc3)c2n1	6.6	-38.9	-3.5	1.5
Brc1ccc(C2=CC(c3cccs3)n3ncnc3N2)cc1 (stereo not given)	318.2*	-197.0	4.1	19.4*
CC(=O)CC[C@@H]1CC[C@]2(CCCN(C(=O)C3CCCC3)C2)O1	.	.	3.1	-7.1
COC1=C/C(=C/c2c(N)n3nc(-c4ccc(C)cc4)sc3nc2=O)C=CC1=O	195.0*	-226.2	-0.6	-11.1
COC(=O)[C@]12C[C@H](CC(=O)NCc3ccc(OC)c(OC)c3)C(=O)N(Cc3cccc4ccccc34)C1=C[C@H](C(C)C)O[C@@H]2C1CC1	.	.	6.1	-1.6
O=S(=O)(Nc1nc2ccccc2nc1Nc1ccc(N2CCOCC2)cc1)c1cc(Cl)ccc1Cl	51.0*	49.6	1.7	-3.2
SMILES	CRFBP-R2 agonist	CRFR2-BP antag	DDE Tn6 FP inh	DDE Tn7 FP inh
CCCCc1c(C)c2cc(C)ccc2[nH]c1=O	0.4	-33.3	-2.3	-3.6
O=[N+]([O-])c1ccc(O)c(Nc2ncnc3ccccc23)c1	41.5	62.7*	-0.8	0.5
O=C(CSc1nnc2scc(-c3ccccc3)n12)N1CCN(Cc2ccccc2)CC1	-2.8	7.1	-4.1	-5.6
CN(C)C(=O)C1CC(=O)OC12CCCCC2 (stereo not given)	-1.2	113.6*	3.0	-3.0
CCCCCCCCN1C(=O)[C@@H](CC(=O)NCCCOC)C[C@@]2(C(=O)OC)C1=C[C@H](C1CCCC1)O[C@@H]2C	.	.	2.2	8.6
O=S1(=O)c2ccc(Br)cc2OC[C@H](Cc2ccccc2)N1Cc1cn(CCC2OCCCO2)nn1	.	.	2.2	-5.3
CCOC(=O)c1c(C)[nH]c(C(=O)OCC(=O)Nc2sc(C(=O)N(C)C)c(C)c2C(=O)OCC)c1C	2.6	87.0*	-8.1	-11.5
O=C1CC(N2CCCN(Cc3ccccc3)CC2)=NC(=O)N1c1ccc(Br)cc1	.	.	-2.5	-3.6
CCN(CC)Cc1c(C)[nH]c2ccc(NC(C)=O)cc2c1=O	-0.1	67.0*	5.0	5.4
CCCCN(c1ccc(C(=O)OC)cc1)S(=O)(=O)c1ccccc1	-1.3	62.8*	-2.5	-6.8
O=c1/c(=C/c2ccccn2)sc2nc3ccccc3n12	4.5	-12.4	-0.3	7.3
CCC(C)CNC(=O)c1cn(C(C)c2ccccc2)nn1 (stereo not given)	.	.	2.0	4.3
COc1cc(/C=C/C(=O)O)ccc1O	-1.9	2.7	-13.9	2.7
CC(=O)c1ccc(-c2cccs2)s1	0.8	63.7*	0.4	-2.0
Cc1ccc(NC(=O)[C@H]2CC(=O)O[C@@H]2c2ccccc2)c(C)c1	.	.	-6.3	3.8
Cc1nc2cc(C(=O)N3CCN(C(=O)C(C)(C)C)CC3)ccc2n1C1CCCC1	.	.	1.5	-4.4
COC(=O)c1ccc2nc3c(cc2c1)[C@@H]1CCN2C(=O)CCC[C@H](C3)[C@H]12	-0.3	86.5*	1.8	1.2
CCOc1ccc(NC(=O)[C@@H](NC(=O)c2ccccc2)[C@@H](C)CC)cc1	0.3	62.7*	2.6	-5.6
CSc1nc(C)c(C(=O)C[n+]2ccccc2C)cc1C#N	1.2	72.5*	-10.3	-6.4
O=c1/c(=C\c2cc([N+](=O)[O-])cc([N+](=O)[O-])c2O)sc2nc3ccccc3n12	6.1	60.2*	.	.
CNc1nc(NC)nc(NNC(=O)c2ccccc2)n1	-1.9	50.8*	-0.9	3.0
COc1ccc(N2CCN(CCCNC(=O)C(=O)c3c(C)[nH]c4ccccc34)CC2)cc1	0.2	62.1*	-2.4	-6.3
O=c1cc(-c2ccccc2)nc2c(-c3ccccc3)c(C(F)(F)F)[nH]n12	-1.3	53.5*	-4.4	-1.1
C=CCn1c(COc2ccccc2)nnc1SCC(=O)N/N=C/c1cc(Cl)ccc1O	-0.6	60.5*	-3.0	4.9
Cc1cc(C)n(C(=O)CNC(=O)c2ccccc2Br)n1	-1.3	97.3*	-2.4	3.2
CCOC(=O)[C@@]12CCCC=C1N(CCc1ccc(Cl)cc1)C(=O)[C@H]2CC(=O)N1CCC(c2ccccc2)CC1	.	.	-9.9	4.9
CCN(CC)c1ccc(/C=C2\CCC(/C=N/NC(=O)c3ccc(=O)n(C)c3)=C2N2CCOCC2)cc1	96.1*	-146.4	-0.4	-8.5
Cn1cccc1C=NNC(=O)c1cc(-c2ccc(Cl)cc2)n[nH]1	.	.	-0.7	5.0

Screening results (PubChem BioAssay)
